A selection: hits, their analogues and other compounds. The true share with any hit is near 4.1%.
Cl transport mod: KCC2 cotransporter modulators, thallium flux, primary screen, cell-based, HEK293 KCC2, FluoZin-2 fluorescence, MLSMR | B-score of Tl+ flux slope (higher = more flux/activation; lower = inhibition) at 10 µM | KCC2 cells, thallium flux FluoZin-2 fluorescence | AID 1456, 2008 | Solute carrier family 12 member 5 (Homo sapiens), Q9H2X9 | 190,000 compounds, 2.2% hits;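 active = thallium flux slope and its plate-corrected score both differing from the plate sample mean at a set confidence after two filtering rounds, in either direction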;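 note: slope of fluorescence scaled to starting intensity during 10 to 20 s after thallium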
Redox H2O2 prof: compounds producing H2O2 with reducing agent – biochemical, NIH compound library profiling, artefact control for MLSCN library redox annotation, primary screen. DTT-dependent redox cycling H2O2, phenol red/HRP absorbance; 100% = 100 µM peroxide control, 0% = buffer. activation, % at 10 µM. 200,000 compounds, 0.03% hits. AID 878, 2007;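 active = activation of at least 50% relative to the plate's high and low controls in the primary single-dose screen; inactive = activation below 50%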;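 note: compound incubated with DTT at 0.8 mM final as the reducing agent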
Autophagy HCS: autophagy modulators in MEF cells, primary screen, imaging, high-content, MEF GFP-LC3 | MEF GFP-LC3 puncta imaging; test concentration mostly 10 µM | calls only at 10 µM (by protocol) | 190,000 compounds, 0.98% hits;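 active = percentage of spot-positive cells more than 3 SD above its plate mean, without a fluorescence outlier flag or 80% toxicity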;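 note: spot-positive cell cutoff set from DMSO-treated cells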
ROMK primary: ROMK potassium channel modulators, primary screen, cell-based, thallium flux, MLSMR library; ATP-sensitive inward rectifier potassium channel 1 (Homo sapiens), P48048; Tet-inducible ROMK, thallium flux fluorescence; actives lie on both sides; B-score at 10 µM; 130,000 compounds, 2% hits; AID 1918, 2009;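 active = signal ratio slope over the read window, or its plate-corrected B-score, at least 3 SD from the plate mean, either direction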;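 note: B-score of the F/F0 ratio slope over 7 to 12 s after thallium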
Target sequence (P48048 whole entry, looked up): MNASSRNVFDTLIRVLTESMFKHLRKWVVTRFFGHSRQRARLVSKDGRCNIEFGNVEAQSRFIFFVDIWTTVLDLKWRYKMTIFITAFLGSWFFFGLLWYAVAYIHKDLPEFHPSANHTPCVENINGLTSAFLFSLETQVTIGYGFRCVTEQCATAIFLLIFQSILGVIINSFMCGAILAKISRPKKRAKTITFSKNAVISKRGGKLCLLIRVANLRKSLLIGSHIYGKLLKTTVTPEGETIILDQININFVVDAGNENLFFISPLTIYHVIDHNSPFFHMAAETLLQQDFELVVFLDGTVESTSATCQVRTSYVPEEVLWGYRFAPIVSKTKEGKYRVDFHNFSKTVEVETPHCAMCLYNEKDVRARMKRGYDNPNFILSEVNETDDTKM
Dynein transport: inhibitors of GR-EGFP nuclear translocation, primary screen, dynein cargo transport inhibitor project, imaging, high-content, 3617.4 mouse cells; test concentration mostly 20 µM; stimulated with dexamethasone, 1 µM; hits give low values; z-score, hits read low; 220,000 compounds, 0.47% hits; AID 1381, 2008;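 active = plate z-score of nuclear minus cytoplasmic receptor signal below a set negative limit, without overly bright fluorescence or cell loss, cut at about -3.5 in these data, passing the limit was not always enough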;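 note: z-score of nuclear minus cytoplasmic ring GR-EGFP intensity difference per well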
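Also added: dexamethasone, 1.0 µM final. Medium: tet-free, stripped-serum medium. Detection: fixed, Hoechst-stained cells imaged at 10x for EGFP. Read-out: nuclear-to-cytoplasmic GR-EGFP distribution per well. Times: induction 48 h, compound 1 h, agonist 30 min.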
Numbers without * were called inactive; i = inactive; . = no result shown; + = active, no number.

SMILES	Cl transport mod	Redox H2O2 prof	Autophagy HCS	ROMK primary	Dynein transport
CN1CCN(c2ccc(NC(=O)c3cccc(OCc4ccccc4)c3)cc2)CC1	0.623	1.9	+	-0.91	-1.05
Cn1cccc1Cc1nnc(SCC(=O)Nc2ccc(Cl)cc2)n1-c1ccc(F)cc1	-0.602	-1.9	+	.	-0.107
COc1ccc(/C=C/C(=O)OCC(=O)Nc2ccc(Cl)c(S(=O)(=O)N(C)C)c2)cc1OC	-1.91	-0.2	i	-0.779	-1.07
Oc1ccccc1C1Nc2cccc3cccc(c23)N1	0.412	3.8	i	-0.132	-0.991
O=C(COc1ccccc1)NCC(=O)N/N=C/c1ccc(O)cc1O	-0.0903	.	.	.	0.701
C=CCOC(=O)C1=C(C)NC(=O)NC1c1ccc(OC(=O)c2ccco2)c(OC)c1 (stereo unspecified)	-3.27*	1.8	i	-0.804	2.5
Cc1c(C(=O)NC(=S)Nc2ccccc2N2CCCC2)cccc1[N+](=O)[O-]	12.9*	0.0	i	0.883	-0.47
Cn1cccc1Cc1nnc(SCC(=O)Nc2ccccc2F)n1CCc1ccccc1	-1.43	-0.1	.	.	-0.255
Cc1cccc(N2CCN(C(=S)Nc3ccc4nc(N5CCN(C)CC5)cc(C)c4c3)CC2)c1C	0.989	0.2	+	0.28	0.479
CC1CC(c2ccccc2)n2nc(NC(=O)c3ccco3)nc2N1 (stereo unspecified)	1.43	0.1	i	-6.57*	-0.612
COc1ccc(C(=O)N2c3ccccc3CC2C)cc1OC (stereo unspecified)	-1.14	3.1	i	.	-0.294
C=C(C)CNC(=S)N/N=C(\C)c1ccc(Cl)s1	12.7*	0.2	i	.	-0.268
O=c1c2cc(N3CCOCC3)ccc2[nH]c(=S)n1Cc1ccc(Cl)cc1	2.35	-0.1	i	-0.497	0.0874
CCc1nc(SCC(=O)N2CC(=O)Nc3ccccc32)c2c(C)c(C)sc2n1	5.5*	-3.7	i	.	-0.446
OCC1(Cc2ccccc2)CCCN(Cc2c[nH]c3ccccc23)C1 (stereo unspecified)	-0.314	0.0	i	-2.38	0.874
N#CCCn1cc(C=O)c(-c2cccs2)n1	0.105	7.5	i	-0.243	-0.186
Cc1ccc(NS(=O)(=O)c2ccc(Br)s2)nc1	0.0567	-0.7	i	0.00919	-0.198
O=C(/C(=C\c1ccccc1)c1nc2ccccc2[nH]1)c1ccc(Cl)cc1	1.18	0.5	i	.	-2.38
Clc1ccc(OCCn2ccnc2)c(Cl)c1	0.496	0.1	i	.	1.24
Cc1cc(/C=C2/C(=O)N(C)C(=S)N2C)ccc1N1CCCC1	-1.13	0.5	+	-1.06	-2.79
CC1CCCC(NC(=S)NC(=O)c2ccccc2Br)C1C (stereo unspecified)	23*	0.0	i	0.0729	1.54
CCOc1ccc(N2CC(C(=O)Nc3ccccc3OC)CC2=O)cc1 (stereo unspecified)	0.247	-1.0	.	.	1.59
O=C(NN=C1c2ccccc2-c2ccccc21)c1cccc(Br)c1	59.8*	0.6	i	.	0.372
CC(OC(=O)c1oc2ccccc2c1COc1ccccc1)C(=O)NC(N)=O (stereo unspecified)	-0.746	-1.4	+	0.145	0.62
CCOCCCNC(=O)c1cc2c(-c3ccc(Cl)cc3)nn(C)c2s1	.	-0.9	i	.	-0.485
SMILES	Cl transport mod	Redox H2O2 prof	Autophagy HCS	ROMK primary	Dynein transport
O=C(Nc1nc2ccccc2s1)c1cc(-c2ccccc2)nn1-c1ccccc1	1.44	0.3	i	0.263	-0.397
Cc1ccc(NC(=S)N=Nc2c(O)n(C)c3ccc(S(=O)(=O)N4CCOCC4)cc23)cc1	9.6*	0.4	i	.	0.0688
CCOC(=O)N1CCN(C(=O)c2ccccc2NC(=O)c2ccc(C(C)(C)C)cc2)CC1	0.0455	.	i	.	0.103
Cc1oc(C)c2c(=O)ccc3c(c12)OC(N)=C(C#N)C3c1ccccc1 (stereo unspecified)	-0.928	6.1	+	-0.84	-0.77
CCn1c(-c2cc(-c3cccc(OC)c3)nc3ccccc23)n[nH]c1=S	2.71*	-1.7	i	0.0744	-0.45
COC(=O)c1ccc(NC(=O)CN2CCN(c3cccc(Cl)c3)CC2)cc1	.	1.4	i	.	1.34
CCOc1ccc(N/C(SCc2cccc([N+](=O)[O-])c2)=C(/C#N)C(N)=O)cc1	0.771	1.9	i	-2.15	-1.78

Compound activity from PubChem BioAssay.
